Experimental data as given in ChEMBL document CHEMBL5113496, “A systematic exploration of boceprevir-based main protease inhibitors as SARS-CoV-2 antivirals” (Eur J Med Chem, 2022).

Tests used:
SARS-CoV-2 [1] = test: Antiviral activity against SARS-CoV2 Beta infected in African green monkey Vero E6 cells assessed as reduction in viral plaques incubated for 3 days by plaque reduction neutralization test; assay type: functional, organism-based; details: Severe acute respiratory syndrome coronavirus 2, Beta, Vero C1008, 72 h
SARS-CoV-2 [2] = test: Antiviral activity against SARS-CoV2 USA-WA1/2020 infected in African green monkey Vero E6 cells assessed as reduction in viral plaques incubated for 3 days by plaque reduction neutralization test; assay type: functional, organism-based; details: Severe acute respiratory syndrome coronavirus 2, USA-WA1/2020, Vero C1008, 72 h
SARS-CoV-2 [3] = test: Antiviral activity against SARS-CoV2 Delta infected in African green monkey Vero E6 cells assessed as reduction in viral plaques incubated for 3 days by plaque reduction neutralization test; assay type: functional, organism-based; details: Severe acute respiratory syndrome coronavirus 2, Delta, Vero C1008, 72 h
[4] = Cytotoxicity against HEK293T/17 cells assessed as inhibition of cell growth incubated for 48 hrs by MTT assay; assay type: toxicity, cell-based; details: human, hek293t/17, 48 h
Method in brief: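 293T cells seeded and held 24 h at 37 °C, 5% CO2, then exposed in triplicate for 48 h to a range of compound concentrations. Compounds were taken from DMSO stocks and diluted in culture medium. Viability was read by MTT. CC50 was taken from normalised % viability plotted against log10 concentration.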

SMILES	EC50 (SARS-CoV-2 [1])	EC50 (SARS-CoV-2 [2])	EC50 (SARS-CoV-2 [3])	CC50 [4]
C[C@@H](OC(C)(C)C)[C@H](NC(=O)OCc1ccccc1)C(=O)N1C[C@H]2[C@@H]([C@H]1C(=O)N[C@H](C=O)C[C@@H]1CCNC1=O)C2(C)C	2280 nM	1080 nM	750 nM	163000 nM
CC(C)(C)[C@H](NC(=O)OCc1ccccc1)C(=O)N1C[C@H]2[C@@H]([C@H]1C(=O)N[C@H](C=O)C[C@@H]1CCNC1=O)C2(C)C	860 nM	2940 nM	1040 nM	144000 nM
CC(C)(C)OC(=O)N[C@H](C(=O)N1C[C@H]2[C@@H]([C@H]1C(=O)N[C@H](C=O)C[C@@H]1CCNC1=O)C2(C)C)C(C)(C)C	–	610 nM	1000 nM	34200 nM
